In the library only some 3% were active in any assay of this set; here they are far more common.
Cneo AK release: Cryptococcus neoformans lysis via adenylate kinase release; 360,000 tested, 0.2% active; C. neoformans lysis, adenylate kinase release luminescence, 4 h; normalised: neutral wells 0, clomiphene wells 100; lysis activity, % at 15 µM; AID 651654;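 active = mean lysis activity across replicates of at least 80%, whatever share of replicates individually reach that level; inactive = mean lysis activity below 80%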
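Material: C. neoformans cells; Schedule: 4 h static compound exposure, 37 °C, read 1 h post-reagent; Measured by: adenylate kinase release luminescence; Read-out: signal increase indicating cell lysis; Controls: Clomiphene as positive lysis control.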
SIRT5 inh: blocks human SIRT5 desuccinylation of peptide; Q9NXA8; Purified SirT5, succinyl-peptide AMC, trypsin-coupled fluorescence; inhibition, % at 15 µM; 330,000 tested, 1.1% active; AID 652115; in the data active = inhibition above about 15%
Target sequence (Q9NXA8 whole entry, looked up): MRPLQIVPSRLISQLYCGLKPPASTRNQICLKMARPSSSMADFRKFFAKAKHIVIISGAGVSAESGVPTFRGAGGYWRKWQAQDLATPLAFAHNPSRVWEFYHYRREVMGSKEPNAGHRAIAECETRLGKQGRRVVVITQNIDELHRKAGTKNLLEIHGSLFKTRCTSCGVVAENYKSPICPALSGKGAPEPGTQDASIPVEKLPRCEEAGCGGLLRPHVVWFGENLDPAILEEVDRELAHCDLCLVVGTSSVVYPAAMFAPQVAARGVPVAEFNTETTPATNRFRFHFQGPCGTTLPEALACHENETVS
Ecoli rRNA inh: inhibits bacterial ribosomal RNA function over humanized ribosomes. 350,000 tested, 1.6% active. GFP signal change (wild-type ribosome), % (test concentration not listed). E. coli WT GFP vs humanized-ribosome RFP mutants, fluorescence, 24 h; hits give low values; DMSO median 0, no signal -100;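 active = significant combined selectivity score with lowered wild-type GFP, culture density cut under 30%, mutant RFP and density less affected; inactive = any of these conditions unmet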
S100A4 inh HTS: S100A4-myosin IIA interaction inhibition; 360,000 tested, 0.14% active; AID 652163; P26447; inhibition, % at 10.7 µM; S100A4/TAMRA-MyoIIA peptide fluorescence polarization;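 active = mean inhibition of at least 70% across replicates, with every replicate also reaching that level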
Target sequence (P26447 whole entry, looked up): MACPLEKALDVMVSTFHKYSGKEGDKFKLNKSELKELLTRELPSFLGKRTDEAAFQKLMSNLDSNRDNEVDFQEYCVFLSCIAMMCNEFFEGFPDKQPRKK
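Test system – S100A4 monomer (human) · Compound – single-point compound testing · Schedule – 5 min incubation before reading · Probe or stimulus – TAMRA-labelled myosin IIA heavy-chain peptide probe, 5 nM · Benchmarks – neutral control DMSO, positive control TFP · Medium – Calcium-containing HEPES buffer, pH 7.2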
Statin myotox sup: suppressors of simvastatin-induced myotoxicity in C2C12 myotubes; ATP luminescence, 48 h; scaled: DMSO 0, geranylgeraniol control 100; rescue of ATP level, % at 7.49 µM; 330,000 tested, 0.78% active; AID 602340;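 active = mean ATP rescue above about 67%, or every replicate alone reaching that limit, limit read from the data, passing the limit was not always enough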;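 also: myotubes were challenged with 10 µM simvastatin during compound exposure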
PGC1a acetyl inh: PGC1a acetylation modulation, inhibitor mode. U2OS PGC1a acetylation, AlphaScreen anti-acetyl-lysine; with virally co-expressed GCN5 acetyltransferase. inhibition, % at 15.6 µM. 350,000 tested, 0.17% active. AID 651687;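 active = every replicate shows inhibition of at least 40%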;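 also: 0% = neutral control wells and 100% = positive control wells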
* hit, by the source's call; · = not tested or not shown; ! = a repeat was not active.

SMILES	Cneo AK release	SIRT5 inh	Ecoli rRNA inh	S100A4 inh HTS	Statin myotox sup	PGC1a acetyl inh
CN1C(=O)c2cc(NC(=O)C3CCCC3)ccc2OC[C@H]2O[C@@H](CC(=O)NCC(F)(F)F)CC[C@H]21	-3.7	-0.6	4.9	0.7	2.3	-3.7
O=C(c1cc(Cl)nc2ccccc12)N(Cc1nnc(-c2ccc(Cl)cc2)o1)C1CC1	·	-0.8	-27.4*	-1.9	-24.2	·
COc1ccc(N2CCN(c3ncnc4scc(-c5ccc(F)cc5)c34)CC2)cc1	1.6	-2.9	-23.5*	-4.6	4.1	5.7
OCCNC(=S)Nc1cc(Cl)cc(Cl)c1	·	-4.0	-21.6*	-2.9	·	-11.2
C[C@@H]1CN([C@H](C)CO)C(=O)Cc2cc(NC(=O)Cc3cn(C)c4ccccc34)ccc2O[C@@H]1CN(C)Cc1ccc2c(c1)OCO2	2.0	2.6	-1.8	-3.9	85.8*	-7.8
COc1ccccc1NC(=O)N[C@@H]1CC[C@H](CCNS(=O)(=O)c2ccc(F)cc2)O[C@@H]1CO	0.8	1.0	-0.7	0.3	1.2	8.8
COC(=O)c1nc(Cl)c(Cl)c(N)c1Cl	·	16.6*	-0.4	-5.2	·	·
O=C(C[C@@H]1CC[C@@H]2[C@H](COC[C@H](O)CN2C(=O)Nc2cccc(F)c2)O1)NCc1ccccc1Cl	-1.6	1.2	-20.7	-8.4	-0.2	6.2
C[C@@H]1CN([C@H](C)CO)C(=O)CCCn2cc(nn2)CO[C@H]1CN(C)S(=O)(=O)c1ccc(F)cc1	-1.8	22.8*!	-0.9	-13.4	-22.2	-3.5
C/C(=N/Nc1nc(-c2ccc(Cl)cc2)cs1)c1cccs1	-0.3	·	·	·	143.6*	1.6
COc1ccc(COn2c(=O)c(C)[n+]([O-])c3ccccc32)cc1OC	0.5	·	·	·	106.4*	-7.2
Cc1ccc(NC(=O)CN2C(=O)COc3ccc(C)cc32)nc1	-2.3	·	·	·	81.1*	-12.6
O=S(=O)(NCc1cccnc1)c1ccc(Br)c2ccccc12	0.7	·	-9.0	-11.0	10.2	·
Cc1noc(C)c1NC(=O)Nc1ccc2c(c1)CC(=O)N([C@H](C)CO)C[C@@H](C)[C@H](CN(C)Cc1ccc(Oc3ccccc3)cc1)O2	0.1	·	-5.1	·	9.8	0.3
COc1ccc(Nc2ncc(C(=O)N3CCN(c4ccc(F)cc4)CC3)c3ccccc23)cc1	-2.7	·	·	·	156.8*	-4.0
COC(=O)C1=C(C)NC2=C(C(=O)c3ccccc32)C1c1cccc(OC)c1 (stereo not drawn)	1.8	-3.8	·	-4.1	·	-10.2
O=C(O)CC1=C(O)C(=O)N(c2ccccc2)C1c1ccc(Cl)cc1 (stereo not drawn)	0.2	·	·	·	1.8	-9.8
CC(C)(C)C(=O)COC(=O)CNC(=O)c1ccc(Oc2ccccc2)cc1	-1.0	·	·	·	140.8*	1.6
COc1ccc(NC(=O)N2CCCCN3[C@H](C2)[C@@H](c2ccc(C#Cc4ccccc4)cc2)[C@@H]3CO)cc1	6.4	15.9*	·	2.9	·	0.1
C[C@H]1CN([C@@H](C)CO)C(=O)CCCn2cc(nn2)CO[C@H]1CN(C)C(=O)CCC(F)(F)F	·	·	0.2	·	4.6	7.5
CCN(C(=O)c1ccc(Cl)c([N+](=O)[O-])c1)c1ccccc1	·	-0.4	-0.6	-4.6	·	-1.8
COc1ccc(OC)c(S(=O)(=O)NCc2cccnc2)c1	0.1	·	·	·	125.6*	1.5
Cc1ccccc1-c1ccc([C@H]2[C@H](CO)N3C(=O)CN(C(=O)c4ccncc4)C[C@@H]23)cc1	·	-3.7	-2.0	-1.7	·	-10.8
CC(=O)c1ccc(NC(=O)Nc2sc(NS(=O)(=O)c3ccccc3)nc2C)cc1	0.2	1.1	10.5	2.9	99.8*	14.3
CCCCN(C=O)c1c(CC)nc2ccc(C(=O)N3CCCCC3)cn12	-2.1	44.5*	1.4	10.0	2.1	-3.4
CN(C(=O)c1cccc(C#N)c1)c1nnc(-c2ccncc2)s1	1.1	·	·	·	·	26.7
C/C=C/C(=O)OCC(=O)NC(=O)NC(C)C	-2.0	·	·	·	100.8*	-22.0
OCC1CCCN(C(=S)Nc2ccc(Nc3ccccc3)cc2)C1 (stereo not drawn)	-8.0	0.6	-27.0*	4.1	1.6	-8.2
NNC(=O)Cc1csc(-c2ccccc2)n1	·	0.7	-27.9*	-1.8	·	·
CC1CCCCC1Nc1nc2ccc(Cl)cc2n2cnnc12 (stereo not drawn)	0.4	-0.5	-4.7	-2.4	97.7*	10.8

High-throughput results from PubChem.
